ChEMBL document CHEMBL1154235, “Rational design and semisynthesis of betulinic acid analogues as potent topoisomerase inhibitors” (J Nat Prod, 2009)
Calls of active or inactive are those of the source. The calls are words filed in the database; no cut-off is given here.

What was measured:
MDA-MB-231 [1] = test: Antiproliferative activity against human MDA-MB-231 cells after 3 days by MTT assay; type: functional, cell-based; conditions: MDA-MB-231, 72 h
Outline: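 MDA-MB-231 cells kept in RPMI 1640 with 10% heat-inactivated FBS and 25 mM HEPES at 37 °C in 5% CO2. Plated at about 15 000/well and preincubated 1 day, then exposed to compound for 3 days at 37 °C, with doses in triplicate. MTT added for 4 h, formazan dissolved in detergent overnight at room temperature in the dark, OD read at 580 nm against a cell-free blank. Cell numbers from a calibration curve; IC50 from dose-response curves.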

SW948 = test: Antiproliferative activity against human SW948 cells after 3 days by XTT assay; type: functional, cell-based; conditions: SW948, 72 h
Outline: (§1)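 Cells plated at 4000/well and grown 1 day at 37 °C, then exposed to a range of drug concentrations for 3 more days. Read-out by XTT tetrazolium reduction on a plate reader. Each concentration run in triplicate. IC50 taken from a linear-quadratic fit. Assays repeated two or three times and reported as mean ± SE. HCT-116 kept in modified McCoy's 5a and SW948 in Leibovitz's L-15, each with 10% heat-inactivated FBS and 2 mM L-glutamine.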

[2] = molecular target: DNA topoisomerase 2-alpha (Homo sapiens) (UniProt P11388); test: Inhibition of topoisomerase 2 alpha catalytic activity assessed as decatenation of kinetoplast DNA at 100 uM after 15 mins by agarose gel electrophoresis
Chain of DNA topoisomerase 2-alpha (Homo sapiens) (P11388 whole entry): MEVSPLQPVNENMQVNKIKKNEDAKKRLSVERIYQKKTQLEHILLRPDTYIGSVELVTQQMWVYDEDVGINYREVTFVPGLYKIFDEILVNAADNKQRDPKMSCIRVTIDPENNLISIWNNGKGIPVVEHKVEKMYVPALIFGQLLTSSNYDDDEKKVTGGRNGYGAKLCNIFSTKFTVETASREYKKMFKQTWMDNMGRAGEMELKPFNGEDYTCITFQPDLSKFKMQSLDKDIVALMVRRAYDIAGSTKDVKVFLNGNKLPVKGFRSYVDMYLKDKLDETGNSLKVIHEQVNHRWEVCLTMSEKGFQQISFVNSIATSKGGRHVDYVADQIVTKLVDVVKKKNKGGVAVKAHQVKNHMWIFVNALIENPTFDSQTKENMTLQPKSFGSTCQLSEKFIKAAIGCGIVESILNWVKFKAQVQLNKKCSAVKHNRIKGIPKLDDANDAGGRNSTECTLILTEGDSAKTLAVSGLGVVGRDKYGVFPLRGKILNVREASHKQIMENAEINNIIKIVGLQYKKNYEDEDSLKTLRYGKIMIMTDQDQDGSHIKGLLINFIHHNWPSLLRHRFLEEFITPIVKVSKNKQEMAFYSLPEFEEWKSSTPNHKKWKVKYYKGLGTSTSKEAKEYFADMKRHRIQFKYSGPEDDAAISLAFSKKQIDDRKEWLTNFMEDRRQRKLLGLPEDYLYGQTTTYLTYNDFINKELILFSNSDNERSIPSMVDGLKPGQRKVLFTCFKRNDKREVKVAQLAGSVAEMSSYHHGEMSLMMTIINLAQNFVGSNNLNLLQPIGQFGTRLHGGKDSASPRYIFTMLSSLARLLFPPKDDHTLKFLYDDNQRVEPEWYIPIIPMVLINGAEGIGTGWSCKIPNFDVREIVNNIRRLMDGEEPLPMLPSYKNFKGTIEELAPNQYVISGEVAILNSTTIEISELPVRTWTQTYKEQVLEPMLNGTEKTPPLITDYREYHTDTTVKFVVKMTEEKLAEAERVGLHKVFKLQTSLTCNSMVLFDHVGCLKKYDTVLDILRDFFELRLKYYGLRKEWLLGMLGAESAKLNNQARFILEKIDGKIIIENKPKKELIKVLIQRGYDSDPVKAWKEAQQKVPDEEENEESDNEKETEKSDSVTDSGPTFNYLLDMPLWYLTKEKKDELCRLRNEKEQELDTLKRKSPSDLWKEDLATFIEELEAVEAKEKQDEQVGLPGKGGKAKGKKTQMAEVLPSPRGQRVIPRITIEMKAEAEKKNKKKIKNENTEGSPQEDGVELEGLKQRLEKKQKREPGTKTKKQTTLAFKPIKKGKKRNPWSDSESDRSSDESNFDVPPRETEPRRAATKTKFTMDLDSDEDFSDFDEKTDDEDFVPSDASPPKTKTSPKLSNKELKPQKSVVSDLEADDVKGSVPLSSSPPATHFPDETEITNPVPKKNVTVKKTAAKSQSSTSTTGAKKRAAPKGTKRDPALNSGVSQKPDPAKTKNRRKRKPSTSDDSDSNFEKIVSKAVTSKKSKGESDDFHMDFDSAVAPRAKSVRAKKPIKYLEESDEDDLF

HCT-116 = test: Antiproliferative activity against human HCT116 cells after 3 days by XTT assay; type: functional, cell-based; conditions: HCT-116, 72 h; outline: as §1
[3] = molecular target: T1, DNA topoisomerase 1 (Homo sapiens) (UniProt P11387); test: Inhibition of topoisomerase 1 catalytic activity assessed as relaxation of supercoiled plasmid DNA at 100 uM after 30 mins by agarose gel electrophoresis
T1 sequence (whole entry): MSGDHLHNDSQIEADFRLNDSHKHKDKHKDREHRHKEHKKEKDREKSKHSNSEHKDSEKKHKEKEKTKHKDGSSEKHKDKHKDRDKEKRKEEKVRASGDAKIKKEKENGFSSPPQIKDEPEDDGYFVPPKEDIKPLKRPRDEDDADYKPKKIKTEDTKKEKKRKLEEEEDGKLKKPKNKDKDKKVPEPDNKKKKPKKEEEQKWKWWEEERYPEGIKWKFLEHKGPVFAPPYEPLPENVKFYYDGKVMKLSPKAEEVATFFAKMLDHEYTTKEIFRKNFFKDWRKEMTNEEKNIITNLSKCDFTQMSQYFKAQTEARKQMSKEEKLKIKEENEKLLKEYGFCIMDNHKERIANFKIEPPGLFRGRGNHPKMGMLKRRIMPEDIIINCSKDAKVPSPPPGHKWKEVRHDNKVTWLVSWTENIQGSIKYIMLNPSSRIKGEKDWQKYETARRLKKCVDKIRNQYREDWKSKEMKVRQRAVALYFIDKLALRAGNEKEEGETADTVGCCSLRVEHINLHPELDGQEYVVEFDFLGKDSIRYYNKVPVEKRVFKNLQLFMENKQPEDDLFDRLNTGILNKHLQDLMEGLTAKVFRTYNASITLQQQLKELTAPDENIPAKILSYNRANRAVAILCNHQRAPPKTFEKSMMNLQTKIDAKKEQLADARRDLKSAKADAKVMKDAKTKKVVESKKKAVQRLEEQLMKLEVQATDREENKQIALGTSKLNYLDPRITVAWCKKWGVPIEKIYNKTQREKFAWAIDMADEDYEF
Outline: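 Compound at 100 µM final with topoisomerase I (2U), 37 °C 30 min. Stopped with 1% SDS, proteinase K digestion, 1% agarose TAE gel, ethidium bromide stain, imaging quantitation. Scored 0 to 3+ against camptothecin.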

HL-60(TB) = test: Growth inhibition of human HL-60(TB) cells; type: functional
MDA-MB-231 [4] = test: Growth inhibition of human MDA-MB-231 cells; type: functional

Row | SMILES | IC50 (MDA-MB-231 [1]) [µM] | IC50 (SW948) [µM] | inhibition [2] | IC50 (HCT-116) [µM] | inhibition [3] | GI50 (HL-60(TB)) [µM] | GI50 (MDA-MB-231 [4]) [µM]
1 | C=C(C)[C@@H]1CC[C@]2(C(=O)O)CC[C@]3(C)[C@H](CC[C@@H]4[C@@]5(C)CC[C@H](OC(=O)NCc6ccccc6)C(C)(C)[C@@H]5CC[C@]43C)[C@@H]12 | 0.45 | > 25 | Active | 22.2 | Active | – | –
2 | CC1(C)[C@@H](O)CC[C@]2(C)[C@H]3CC[C@@H]4[C@H]5[C@H]([C@]6(C)CO6)CC[C@]5(C(=O)O)CC[C@@]4(C)[C@]3(C)CC[C@@H]12 | 4.08 | > 25 | inactive | > 25 | inactive | – | –
3 | C=C(C)[C@@H]1CC[C@]2(C(O)=S)CC[C@]3(C)[C@H](CC[C@@H]4[C@@]5(C)CC[C@H](OP(=S)(S)c6ccc(OC)cc6)C(C)(C)[C@@H]5CC[C@]43C)[C@@H]12 (stereo partly specified) | 9.83 | > 25 | Active | > 25 | Active | – | –
4 | C=C(C)[C@@H]1CC[C@]2(C(=O)O)CC[C@]3(C)[C@H](CC[C@@H]4[C@@]5(C)CC[C@H](OS(=O)(=O)c6ccccc6)C(C)(C)[C@@H]5CC[C@]43C)[C@@H]12 | 0.8 | 6.84 | Active | 21.3 | inactive | – | –
5 | C=C(C)[C@@H]1CC[C@]2(C(=O)NS(=O)(=O)c3ccccc3)CC[C@]3(C)[C@H](CC[C@@H]4[C@@]5(C)CC[C@H](OC(=O)NS(=O)(=O)c6ccccc6)C(C)(C)[C@@H]5CC[C@]43C)[C@@H]12 | 0.92 | 17.4 | Active | 13.3 | Active | – | –
6 | C=C(C)[C@@H]1CC[C@]2(C(=O)O)CC[C@]3(C)[C@H](CC[C@@H]4[C@@]5(C)CC[C@H](OC(=O)Nc6ccc(-c7ccccc7)cc6)C(C)(C)[C@@H]5CC[C@]43C)[C@@H]12 | > 25 | > 25 | Active | > 25 | inactive | – | –
7 | C[C@H](C=O)[C@@H]1CC[C@]2(C(=O)O)CC[C@]3(C)[C@H](CC[C@@H]4[C@@]5(C)CC[C@H](O)C(C)(C)[C@@H]5CC[C@]43C)[C@@H]12 | 0.17 | > 25 | inactive | > 25 | Active | – | –
8 | C=C(C)[C@@H]1CC[C@]2(C(=O)O)CC[C@]3(C)[C@H](CC[C@@H]4[C@@]5(C)CCC(=O)C(C)(C)[C@@H]5CC[C@]43C)[C@@H]12 [BETUNOLIC ACID] | 9.77 | 19.2 | inactive | 2.61 | inactive | – | –
9 | C=C(C)[C@@H]1CC[C@]2(C(=O)O)CC[C@]3(C)[C@H](CC[C@@H]4[C@@]5(C)CC[C@H](OC(=O)Nc6cccc7ccccc67)C(C)(C)[C@@H]5CC[C@]43C)[C@@H]12 | > 25 | > 25 | Active | > 25 | inactive | – | –
10 | CC[C@@]1(O)C(=O)OCc2c1cc1n(c2=O)Cc2cc3ccccc3nc2-1 [CAMPTOTHECIN] | – | 0.16 | – | 0.13 | – | – | –
11 | C=C(C)[C@@H]1CC[C@]2(C(O)=S)CC[C@]3(C)[C@H](CC[C@@H]4[C@@]5(C)CCC(=O)C(C)(C)[C@@H]5CC[C@]43C)[C@@H]12 | > 25 | > 25 | inactive | > 25 | inactive | – | –
12 | C=C(C=O)[C@@H]1CC[C@]2(C(=O)O)CC[C@]3(C)[C@H](CC[C@@H]4[C@@]5(C)CC[C@H](O)C(C)(C)[C@@H]5CC[C@]43C)[C@@H]12 | 1.37 | 14.9 | inactive | 4.38 | Active | – | –
13 | COc1cc([C@@H]2c3cc4c(cc3[C@@H](O[C@@H]3O[C@@H]5CO[C@@H](C)O[C@H]5[C@H](O)[C@H]3O)[C@H]3COC(=O)[C@H]23)OCO4)cc(OC)c1O [ETOPOSIDE] | – | 1.3 | Active | – | – | – | –
14 | C=CCNC(=O)O[C@H]1CC[C@]2(C)[C@H]3CC[C@@H]4[C@H]5[C@H](C(=C)C)CC[C@]5(C(=O)O)CC[C@@]4(C)[C@]3(C)CC[C@H]2C1(C)C | 0.65 | 17.6 | Active | 17.7 | inactive | – | –
15 | C=C(C)[C@@H]1CC[C@]2(C(=O)O)CC[C@]3(C)[C@H](CC[C@@H]4[C@@]5(C)CC[C@H](O)C(C)(C)[C@@H]5CC[C@]43C)[C@@H]12 [BETULINIC ACID] | 15.2 | 10.5 | inactive | 13.5 | inactive | 3.16 | 3.98
